FLuc act counter – FLuc activators, initial screening, artefact control for FLuc-dependent activation tests, biochemical, ATPlite luminescence | 200,000 tested, under 10 active | ATPlite luciferase biochemical, 10 min; 0 = ATP-free wells, 1 = DMSO control | AID 1027, 2008 | Luciferin 4-monooxygenase (Photinus pyralis), P08659 | activation factor at 10 µM;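 active means luciferase activation factor, scaled between plate controls, of at least 2 with compound at 10 µM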
Target sequence (P08659 whole entry, looked up): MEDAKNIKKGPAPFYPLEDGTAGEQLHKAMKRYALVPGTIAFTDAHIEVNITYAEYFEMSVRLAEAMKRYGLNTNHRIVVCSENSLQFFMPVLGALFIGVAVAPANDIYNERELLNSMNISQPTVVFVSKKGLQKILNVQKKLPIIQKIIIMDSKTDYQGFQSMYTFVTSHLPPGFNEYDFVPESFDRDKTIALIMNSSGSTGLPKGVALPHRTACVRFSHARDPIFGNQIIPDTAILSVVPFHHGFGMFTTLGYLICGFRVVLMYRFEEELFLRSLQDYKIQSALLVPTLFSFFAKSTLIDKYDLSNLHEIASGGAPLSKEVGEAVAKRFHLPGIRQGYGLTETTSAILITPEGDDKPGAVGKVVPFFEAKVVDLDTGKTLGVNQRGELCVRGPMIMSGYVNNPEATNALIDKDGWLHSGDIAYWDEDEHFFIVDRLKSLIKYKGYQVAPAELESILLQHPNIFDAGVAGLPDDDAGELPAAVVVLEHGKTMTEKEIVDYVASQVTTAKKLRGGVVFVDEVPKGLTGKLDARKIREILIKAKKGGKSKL
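Material: Luciferase/luciferin reagent mix; Doses: test compounds dosed from 2 mM stocks in 100% DMSO; Schedule: 10 min incubation after luciferase reagent addition, room temperature; Measured by: luminescence from luciferase reaction; Read-out: luminescence gain marking luciferase activators.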
C8 TRAIL sens – viability loss with TRAIL in NB7+C8 cells, primary screen, TRAIL sensitizer project, cell-based, ATPlite luminescence. inhibition (viability loss, TRAIL sensitization), % at 10 µM. 360,000 compounds, 1% hits. AID 624354, 2012;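 active means compounds causing at least 50% loss of cell viability in the single-dose screen, relative to plate controls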
FLuc inh counter – firefly luciferase enzyme inhibitors, primary screen, artefact control for luciferase-based inhibitor screens, biochemical, luminescence, ATPLite | inhibition, % at 10 µM | 200,000 compounds, 1.5% hits | Luciferin 4-monooxygenase (Photinus pyralis), P08659 | 10 min;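 active means inhibition above about 50% when tested at 10 µM, limit read from the data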
PPC-1+TRAIL kill – compounds killing PPC-1 cancer cells with TRAIL present, primary screen, TRAIL potentiator project, ATPLite luminescence, uHTS. PPC-1 cells + TRAIL, ATPLite viability luminescence. cell killing (% activity), % at 4 µM or 5 µM. 220,000 compounds, 0.41% hits;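 active means cell killing above 50% in the first pass at 4 µM, then a duplicate retest at 5 µM averaging 50% or more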;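 further: plate controls were cells with TRAIL plus DMSO for no effect and medium-only wells lacking cells for full effect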
The depositor's hits bear a star; . = no result given. Most compounds without a hit are left out; they make up all but 1.6% or so of the library.

SMILES	FLuc act counter	C8 TRAIL sens	FLuc inh counter	PPC-1+TRAIL kill
Cc1cccc(/C=C\c2nc3ccccc3c(=O)[nH]2)c1	0.3	58*	73*	38
N#Cc1cccnc1N1CCN(C(=O)c2cccc3c2C(=O)c2ccc(Cl)cc2S3(=O)=O)CC1	.	78*	.	.
Cc1ccc(OCC(=O)NC2=NCCS2)cc1	0.7	7	34	6
CCSc1ccc(-c2cc(NC=O)c3ncc(-c4cccc(C(=O)NCCN(C)C)c4)n3c2)cc1	.	79*	.	.
CC1CCN(S(=O)(=O)c2ccc3c(c2)C(=NO)c2cc(S(=O)(=O)N4CCC(C)CC4)ccc2-3)CC1	1	95*	-2	97*
O=C(OCC(=O)c1ccc(Cl)s1)c1ccccn1	0.4	2	57*	-5
Cc1ccc2cc(NC(=O)c3ccccc3)ccc2n1	.	58*	.	.
Cc1nc(N)nc(N)c1CCCc1ccc(Cl)c(Cl)c1	.	73*	.	.
CCOC(=O)C1(Cc2ccccc2)NC(c2ccccc2F)C2C(=O)N(CC)C(=O)C21 (configuration not stated)	1	7	-1	20
CN1/C(=C/C(=O)c2nc(S(C)(=O)=O)ncc2Cl)C(C)(C)c2ccccc21	1	67*	-3	-5
Cc1ccccc1OCC(=O)Nc1cccc(N(C)S(C)(=O)=O)c1	0.9	20	11	0
CCCCc1c(C)c(C#N)c2nc3ccccc3n2c1Cl	1	.	-2	32
CN(C)c1ccc(C(=O)/C=C/c2ccco2)cc1	0.1	54*	91*	6
O=S(=O)(/C(=C\c1ccc(C(F)(F)F)cc1)c1nc2ccccc2[nH]1)c1ccccc1	.	85*	.	.
COc1ccc(C(C(=O)NC2CCCC2)N(C(=O)c2snc(-c3ccc(F)cc3)c2N)c2ccc(OC)cc2)cc1 (configuration not stated)	1.1	-7	-6	15
Cc1ccc(NC(=O)c2ccc(NCCCN3CCOCC3)c([N+](=O)[O-])c2)cc1Cl	1	15	-3	21
CC1CCc2sc3c(c2C1)c(=O)n(CC(=O)O)c(=O)n3Cc1ccc(Cl)cc1 (configuration not stated)	.	-3	.	.
Cc1ccc(C)c(-c2nnc(NC(=O)c3ccco3)o2)c1	.	25	.	.
Cc1ccc(NC(=O)c2c(C)nc3ccccn23)cc1C	0.3	19	67*	24
Cc1cccc(/C(N)=N/OC(=O)N2c3ccccc3Sc3ccccc32)c1	1	-12	-2	-3
COCC1CCCCN1C(=O)c1ccc(OC)c(OC2CCN(C(C)C)CC2)c1 (configuration not stated)	.	-7	.	.
Cc1cccc(NC(=O)c2cc3ccccc3c(=O)o2)n1	.	60*	.	.
O=C(Cn1c(/C=C/c2ccccc2)nc2ccccc21)Nc1ccc(F)cc1	0.7	9	34	21
C=CCNC(=S)N/N=C/c1ccc(C)cc1C	0.4	22	63*	30
O=C(Nc1cccc(Cl)c1)c1ccc2c(c1)OCCO2	.	59*	.	.
SMILES	FLuc act counter	C8 TRAIL sens	FLuc inh counter	PPC-1+TRAIL kill
Cc1ccc(CSC2=NCCN2C(=O)c2ccc([N+](=O)[O-])cc2)cc1	1	-4	-2	13
O=C(Nc1cc(-c2ccccc2)sc1C(=O)O)c1cccc(F)c1	.	10	.	.
COc1ccc(-c2cc(C(=O)N3CCCCC3)c3ccccc3n2)cc1	.	31	.	.
Cc1noc(/C=C/N(C)C)c1S(=O)(=O)N1CCCC(C(=O)NCc2ccc(F)cc2)C1 (configuration not stated)	1.1	.	-6	-1
O=C(Nc1ccc(SC(F)(F)F)cc1)c1ccccn1	0.3	49	71*	26
COc1ccc(C(=O)NN(C)c2nc(-c3ccccc3)nnc2C(F)(F)F)cc1	1	20	0	9
COc1cc(OC)c(OC)cc1/C=N/NC(=O)CSc1ccccc1F	.	-2	.	.
O=C(Nc1nccs1)c1ccc(-c2ccccc2Cl)o1	0.5	40	46	10
Cc1c(C(=O)O)cnc2cc(-c3ccc(Cl)cc3)nn12	0.4	34	56*	4
CCOCCCNC(=O)c1cc2c(s1)-c1ccccc1SC2	.	4	.	.
O=C(N/N=C\c1ccccn1)c1cccc(C(=O)N/N=C\c2ccccn2)n1	.	4	.	.
CNc1c2cccc(C)c2nc2c(C(=O)NCCN(C)C)cccc12	.	74*	.	.
c1cc(-c2cccs2)nc(-c2cccs2)c1	1	1	3	11
COc1ccccc1/C=N/NC(=O)c1csc(C)c1C	0.3	15	71*	8
CN(C)c1ccc(C=c2c3cc(O)ccc3n3c2cc(-c2ccccc2)[n+]3C)cc1	.	51*	.	.
CCCCN1C(=N)N([C@@H](C)CN2CCC[C@H]2CN2C(N)=NC[C@H]2CC(C)C)C[C@H]1[C@H](C)CC	.	-23	.	.
O=C(Cc1cccc(NC(=O)C2CCCN(C(=O)C3CC3)C2)c1)Nc1cccc(C(=O)N2CCCC2)c1 (configuration not stated)	.	-22	.	.
CC(C)c1ccc(/C=N/N2CCCCC2)cc1	0.3	3	66*	9
Nc1nnc(C(=O)c2ccccc2N)s1	.	-1	.	.
Cc1ccc(Sc2ccc(/C=C3/C(=O)NN(c4ccccc4)C3=O)o2)cc1	.	0	.	1
COc1ccc(C)cc1NC(=O)CN(C)S(=O)(=O)c1cc(C)ccc1OC	1.1	0	-7	14
CCC1S/C(=N/S(=O)(=O)c2ccc(N)cc2)NC1=O (configuration not stated)	.	4	.	.
Cc1cccc(CC2CC(=O)N(c3nc4ccccc4s3)C2=O)c1 (configuration not stated)	1	-22	-4	30
Cc1sc2nc(C)n(/N=C/c3ccc(O)cc3)c(=O)c2c1C	1	50*	-4	-6
Fc1cccc2sc(Nc3nc4cc5c(cc4s3)OCCO5)nc12	0.2	53*	79*	28
SMILES	FLuc act counter	C8 TRAIL sens	FLuc inh counter	PPC-1+TRAIL kill
CCC(=O)Nc1cccc(-c2ccc(N3CCCCC3)nn2)c1	.	83*	.	.
CC1(C)CC(=O)c2sc(NC(=O)c3ccco3)nc2C1	0.3	49	74*	33
O=C(Nc1ccc([N+](=O)[O-])cc1)Nc1nc(-c2ccc(Cl)s2)cs1	1.1	40	-5	67*
O=C(CSc1ncnc2nc[nH]c12)c1ccc(Cl)cc1	.	74*	.	.
Cn1ncc(Cl)c(Oc2ccc(Cl)cc2)c1=O	1.1	6	-7	8
COc1ccc(OCC(=O)Nc2nc3ccccc3[nH]2)cc1	0.3	39	68*	36
c1nc(SSc2ncnc3nc[nH]c23)c2[nH]cnc2n1	.	73*	.	.
C=CC(=O)N1C/C(=C/c2ccccc2)C(=O)/C(=C\c2ccccc2)C1	.	92*	.	.
CSc1nnc(NC(=O)c2ccc3c(c2)OCO3)s1	.	74*	.	.
COc1ccc(C(=O)c2cc(C(C)=O)c(Nc3ccccc3)s2)cc1	1.1	0	-8	9
O=c1cc(-c2ccc3c(c2)OCCO3)oc2ccc(Cl)cc12	0.5	48	50*	14

Source: PubChem BioAssay
